Sampled rows, rich in hits. Any-hit rate of the full collection: about 4.7%.
MrgX1 antag: antagonists of human MrgX1 receptor, primary screen, HEK293 cells, Fluo-4 calcium flux | Mas-related G-protein coupled receptor member X1 (Homo sapiens), Q96LB2 | BAM8-22 antagonism; stronger effect = lower value | B-score at 10 µM | hit rate 1.3% among 310,000;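 active = calcium-response B-score plate-corrected more than 3 library SD below zero, starting fluorescence within 5 deviations, no agonist response on first addition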;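 note: peak minus trough fluorescence over baseline after final BAM8-22 challenge near maximal dose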
Target sequence (Q96LB2 whole entry, looked up): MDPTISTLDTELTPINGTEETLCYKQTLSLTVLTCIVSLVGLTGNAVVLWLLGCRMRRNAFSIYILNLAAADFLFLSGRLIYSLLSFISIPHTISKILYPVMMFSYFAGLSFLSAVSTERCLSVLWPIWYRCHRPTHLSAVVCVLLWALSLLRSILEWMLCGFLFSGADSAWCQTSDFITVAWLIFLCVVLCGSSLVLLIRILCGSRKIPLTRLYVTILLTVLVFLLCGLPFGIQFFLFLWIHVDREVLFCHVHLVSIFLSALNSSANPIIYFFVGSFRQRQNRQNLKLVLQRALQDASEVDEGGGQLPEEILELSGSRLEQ
RGS4 pot: RGS4 potentiators or activators, primary screen, cell-based, HEK293 M3R inducible RGS4, calcium flux. B-score at 10 µM. carbachol calcium flux Fluo4; stronger effect = lower value. hit rate 0.92% among 310,000;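 active = B-score of the integrated calcium signal more than 4 SD below the library mean, with starting fluorescence not abnormally high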;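 note: negative B-score means reduced calcium response which marks RGS4 activation or potentiation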
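Material: M3R-expressing HEK293 line, RGS4 induced by doxycycline | Schedule: Overnight RGS4 induction, 30 min dye load 37 °C, 20 min compound RT | Measured by: Fluo4 fluorescence kinetic imaging of calcium | Read-out: Integrated calcium ratio converted to B score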
RGS4 inh: RGS4 inhibitors, primary screen, cell-based, HEK293 M3R inducible RGS4, calcium flux | Fluo-4 calcium flux; stronger effect = higher value; triggered by carbachol at its EC20 | B-score at 10 µM | hit rate 0.45% among 310,000 | Regulator of G-protein signaling 4 (Homo sapiens), P49798;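 active = B-score, a plate-corrected calcium signal, over three deviations above library mean, with baseline fluorescence within five deviations of library mean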;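 note: RGS4 expression induced by doxycycline in cells with stable M3 receptor; B-score is computed from the integrated fluorescence ratio over baseline after carbachol; higher B-score means a larger calcium signal and so more RGS4 inhibition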
Target sequence (P49798 whole entry, looked up): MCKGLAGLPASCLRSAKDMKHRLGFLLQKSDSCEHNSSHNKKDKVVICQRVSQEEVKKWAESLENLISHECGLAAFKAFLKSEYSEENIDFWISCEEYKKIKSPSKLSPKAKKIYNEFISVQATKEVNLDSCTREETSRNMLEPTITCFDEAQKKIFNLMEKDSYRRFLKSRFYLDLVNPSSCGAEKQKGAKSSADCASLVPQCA
MrgX1 allo act: positive allosteric modulators of MrgX1, primary screen, HEK293 cells, Fluo-4 calcium flux | hit rate 0.63% among 310,000 | FDSS; stronger effect = higher value | Mas-related G-protein coupled receptor member X1 (Homo sapiens), Q96LB2 | B-score at 10 µM;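 active = plate-corrected calcium response at least 3 library SD above typical, normal starting fluorescence, not activating the receptor alone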;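 note: compound read alongside a low EC10 to EC30 dose of BAM8-22 agonist; peak minus trough fluorescence over baseline measured at the second addition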
MrgX1 ag: agonists of human MrgX1 receptor, primary screen, HEK293 cells, Fluo-4 calcium flux. B-score at 10 µM. Fluo-4 calcium fluorescence, agonist mode; stronger effect = higher value. hit rate 0.44% among 310,000;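 active = calcium response B-score plate-corrected fluorescence ratio at least 3 library SD, with starting fluorescence B-score inside 5 SD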
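times = overnight plating, then 30 min 37 °C plus 30 min room-temperature dye loading | assay system = stable human MrgX1 HEK293 cell line | input = fifteen thousand cells per well | signal = kinetic calcium dye fluorescence, Fluo-4 NW | dosing = compound delivered in addition one of three | read-out = B-scored fluorescence response ratio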
KCC2 mod: KCC2 cotransporter modulators, thallium flux, primary screen, cell-based, HEK293 KCC2, FluoZin-2 fluorescence, MLSMR; Solute carrier family 12 member 5 (Homo sapiens), Q9H2X9; KCC2 cells, thallium flux FluoZin-2 fluorescence; B-score of Tl+ flux slope (higher = more flux/activation; lower = inhibition) at 10 µM; hit rate 2.2% among 190,000; AID 1456, 2008;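 active = thallium flux slope and its plate-corrected score both differing from the plate sample mean at a set confidence after two filtering rounds, in either direction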;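 note: slope of fluorescence scaled to starting intensity during 10 to 20 s after thallium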
An asterisk follows results filed as active; i = inactive; . = no result shown.

SMILES | MrgX1 antag | RGS4 pot | RGS4 inh | MrgX1 allo act | MrgX1 ag | KCC2 mod
CCCCC(CC)C(=O)Nc1ncc([N+](=O)[O-])s1 (centres undefined) | i | i | i | 7.4* | i | -3.3
CC(=O)Nc1cc2c(cc1NC(=O)Cn1nc(-c3ccccc3)ccc1=O)OCCO2 | i | i | i | i | i | .
O=C(Nc1nc(-c2cc(F)ccc2F)cs1)c1ccccn1 | i | i | i | i | i | 7.4*
Cc1cc(/C=N/NC(=O)c2cc3ccccc3o2)c(C)n1C | i | i | i | i | i | .
COc1cc2c(C(=O)N3CCN(C)CC3)c(C)n(-c3ccccc3)c2cc1Br | i | i | i | i | i | 0.28
C=CCOc1ccc(C2C(C(=O)c3ccc(C)o3)=C(O)C(=O)N2Cc2cccnc2)cc1 (centres undefined) | i | i | i | i | i | .
CC1CN(CCCCOc2ccc(Cl)c3ccccc23)CC(C)O1 (centres undefined) | i | i | i | i | i | .
CCN(CC)CCCNC(=O)c1cc(-c2ccccc2)c(N2CCCCC2)s1 | i | i | i | i | i | .
Cc1ccc(/C=N\NC(=O)c2cc([N+](=O)[O-])cc([N+](=O)[O-])c2)o1 | i | i | i | i | i | 4.7*
Cc1cccc(C)c1NC(=O)NC1(C(=O)NCc2ccncc2)CCCCC1 | i | i | i | i | i | .
O=C(N/N=C/c1cccc(C(F)(F)F)c1)c1cc2c(s1)-c1ccccc1CC2 | -7.8* | i | i | i | i | 0.29
CC(=O)c1ccc(-c2ccc(/C=C(/Sc3n[nH]c(C)n3)C(=O)O)o2)cc1 | -4.8* | i | i | i | i | -0.53
O=C(COc1ccc(Br)cc1Br)NNC(=O)c1cccs1 | i | i | i | i | i | .
Cc1cc(/C=C2/SC(=S)N(c3cccc(C(F)(F)F)c3)C2=O)c(C)n1-c1cccnc1 | i | i | i | 16* | i | .
O=C(CCNS(=O)(=O)c1ccc(Br)cc1)Nc1cccc(F)c1 | i | i | i | i | i | .
Cc1c(OCC(=O)N2C[C@H]3C[C@@H](C2)c2cccc(=O)n2C3)ccc2c3c(c(=O)oc12)CCCC3 | i | -7.1* | i | i | i | .
O=C(Nc1ccccc1-c1ccccc1)NC1CC2CCCC(C1)N2Cc1ccc(F)cc1 (centres undefined) | i | -10* | i | i | i | -0.0051
O=C(N/N=C1/C(=O)c2cccc3cccc1c23)c1ccc(Cl)cc1 | i | i | i | i | i | 4.8*
CC(=O)CCc1ccc(OCCCCN2CCC(Cc3ccccc3)CC2)cc1 | i | -7.2* | i | i | i | -2.8
CS(=O)(=O)N1CCN(Cc2cc(=O)n3ccsc3n2)CC1 | i | i | i | i | i | .
CC(Oc1ccc(Cl)cc1Cl)c1nc(-c2ccc(NC(=O)c3cccnc3)cc2)no1 (centres undefined) | i | -7.9* | i | i | i | 0.51
C=CCCCCCCCCc1nc(=S)[nH][nH]1 | i | i | i | i | i | 64*
Cc1ccc(S(=O)(=O)N2[C@@H](c3ccc(Cl)cc3)C(C(=O)O)=CC[C@H]2c2cccc(Cl)c2)cc1 | i | . | . | i | 30* | .
OC(CNCCc1ccc(Cl)cc1)COc1cc(Cl)ccc1Cl (centres undefined) | i | i | i | i | i | .
CN(C(=O)c1ccc2c(c1)OCO2)C1CCS(=O)(=O)C1 (centres undefined) | i | i | i | i | i | .
SMILES | MrgX1 antag | RGS4 pot | RGS4 inh | MrgX1 allo act | MrgX1 ag | KCC2 mod
CCOC(=O)Cc1csc(NC(=S)NC(=O)c2ccccc2)n1 | i | i | i | i | i | 52*
CSCCC(NC(=O)c1ccco1)C(=O)N1CCN(Cc2ccccc2)CC1 (centres undefined) | i | i | i | i | i | .
O=C(CSc1ncnc2c1cnn2-c1ccc(Cl)cc1)NCc1ccc2c(c1)OCO2 | i | i | i | i | i | 21*
Cc1cccc(C(=O)N2CCC(Cc3ccccc3)CC2)c1[N+](=O)[O-] | i | i | i | i | i | -4.2*
Cc1ccc2nc(NNC(=O)c3ccc4c(c3)OCCO4)sc2c1 | i | i | i | i | i | 0.044
COc1ccc(Cl)cc1NC(=O)CN(C)C(C)C(=O)NC(=O)NC1CCCCC1 (centres undefined) | i | i | i | i | i | .
CC(C)C1C(C#N)=C(N)Oc2n[nH]c(C(C)(C)C)c21 (centres undefined) | i | . | . | i | i | .
CN(C)C1=NC[C@H](Cc2ccccc2)N1CC1CCCC1 | i | . | . | i | i | .
CC(CNC(=O)CCS(=O)(=O)c1cc2c(cc1Cl)NC(=O)CO2)c1ccccc1 (centres undefined) | i | i | i | i | i | .
COc1ccc(/C=C2\C(=N)N3N=C(CC(=O)N4CCCCC4)SC3=NC2=O)cc1 | i | i | i | i | 38* | .
O=C(N/N=C/c1ccncc1)c1cccs1 | i | i | i | i | i | .
O=c1oc2ccccc2cc1-c1nc2c(s1)CCc1ccccc1-2 | -6.8* | i | i | i | i | 0.0098
CCc1ccc(NSc2ccccc2[N+](=O)[O-])cc1 | i | -8.2* | i | 6.6* | i | .
COC(=O)[C@@H](NCc1cccc(CN[C@H](C(=O)OC)c2ccccc2)c1)c1ccccc1 | i | i | i | i | i | .
O=[N+]([O-])c1cccc(/C=N/Nc2nc(NCc3ccccc3)nc(N3CCOCC3)n2)c1O | i | i | i | i | 34* | -1.6
O=C(CCN1CCCCC1)c1ccccc1 | i | i | i | i | i | -0.17
COc1cc(/C=C2\C(=O)N(c3ccc(S(N)(=O)=O)cc3)N=C2C)ccc1OC(=O)c1ccco1 | i | i | i | i | i | 0.62
CCN(C(=O)COC(=O)CSc1ccc(C(N)=O)cc1[N+](=O)[O-])C1CCCCC1 | i | i | i | i | i | .
O=C(NCCN1C(=O)S/C(=C\c2cccs2)C1=O)[C@H](Cc1ccccc1)N1C(=O)c2ccccc2C1=O | -8.4* | i | i | i | i | -0.13
Cn1nnnc1SCC(=O)Nc1nc(-c2ccc(F)c(F)c2)cs1 | i | i | i | i | i | .

Screening results as filed in PubChem BioAssay.
